From ChEMBL document CHEMBL2434878, “Synthesis and antimycobacterial activity of analogues of the bioactive natural products sampangine and cleistopholine” (Eur J Med Chem, 2013)
≈ marks a conversion by molar mass, not a printed value.

Assays:
[1] = Cytotoxicity against human HepG2/C3A cells after 24 hrs by neutral red dye uptake assay; assay type: cell-based
[2] = test system: Mycobacterium tuberculosis; assay: Antimicrobial activity against Mycobacterium tuberculosis H37Rv ATCC 27294 expressing luciferase reporter gene infected in mouse J774 macrophages assessed as intracellular growth inhibition at 2 uM after 4 days by luminometry relative to untreated control; assay type: functional; conditions: H37Rv ATCC 27294, J774, 96 h, read-out: GI
Method in brief: (§1)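 J774.A1 murine macrophages were seeded at 40,000 cells/well, recovered overnight and infected with luminescent H37Rv. From 24 h post-infection, cells were treated for 4 days in DMEM with penicillin and fungizone, without gentamicin. Growth was read by luminescence after 1% n-decanal and expressed as percent inhibition versus untreated, in triplicate. Macrophage viability was checked by trypan blue.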

[3] = test system: Mycobacterium tuberculosis; assay: Antimicrobial activity against Mycobacterium tuberculosis H37Rv ATCC 27294 expressing luciferase reporter gene assessed as growth inhibition after 6 days by luminometry; assay type: functional; conditions: H37Rv ATCC 27294, 144 h
Method in brief: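 Luminescent H37Rv (pSMT1, V. harveyi luciferase) was declumped by filtration, adjusted to 50,000 RLU/ml in 7H9-10% FCS, and exposed to serial compound dilutions in triplicate for 6 days at 37 °C. Light was read for 10 s after adding 1% n-decanal. GI50 is the concentration giving 50% growth reduction versus untreated culture.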

[4] = test system: Mycobacterium tuberculosis; assay: Antimicrobial activity against Mycobacterium tuberculosis H37Rv ATCC 27294 expressing luciferase reporter gene assessed as growth inhibition at 10 uM after 6 days by luminometry relative to control; assay type: functional; conditions: H37Rv ATCC 27294, 144 h, read-out: GI
Method in brief: (§2)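 Single-concentration screen of the luminescent H37Rv reporter strain in 7H9-10% FCS, inoculated at 50,000 RLU/ml, 6 days at 37 °C. Luminescence was read after n-decanal addition. Percent inhibition is versus the untreated culture, as the mean of triplicate cultures.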

[5] = test system: Mycobacterium tuberculosis; assay: Antimicrobial activity against Mycobacterium tuberculosis H37Rv ATCC 27294 expressing luciferase reporter gene assessed as growth inhibition at 0.1 uM after 6 days by luminometry relative to control; assay type: functional; conditions: H37Rv ATCC 27294, 144 h, read-out: GI; method in brief: as §2
Mycobacterium ulcerans = assay: Antimicrobial activity against Mycobacterium ulcerans 1615 expressing luciferase reporter gene assessed as growth inhibition after 6 days by luminometry; assay type: functional; conditions: Mycobacterium ulcerans, 1615, 144 h
Method in brief: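 Luminescent M. ulcerans 1615 carrying pSMT1 luciferase plasmid, grown at 32 °C in 7H9 with 10% OADC and 0.2% glycerol. Serial dilutions from 10 mM DMSO stocks in 7H9 + 10% FCS; bacteria dosed at 50,000 RLU/ml, triplicate wells. After 6 days, light read over 10 s following 1% n-decanal in ethanol. GI50 taken at 50% growth reduction versus untreated culture.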

[6] = test system: Mycobacterium tuberculosis; assay: Antimicrobial activity against Mycobacterium tuberculosis H37Rv ATCC 27294 expressing luciferase reporter gene infected in mouse J774 macrophages assessed as intracellular growth inhibition at 0.5 uM after 4 days by luminometry relative to untreated control; assay type: functional; conditions: H37Rv ATCC 27294, J774, 96 h, read-out: GI; method in brief: as §1
[7] = test system: Mycobacterium avium subsp. paratuberculosis; assay: Antimicrobial activity against Mycobacterium avium subsp. paratuberculosis ATCC 15769 expressing luciferase reporter gene assessed as growth inhibition after 6 days by luminometry; assay type: functional; conditions: ATCC 15769, 144 h
[8] = test system: Mycobacterium tuberculosis; assay: Antimicrobial activity against Mycobacterium tuberculosis H37Rv ATCC 27294 expressing luciferase reporter gene assessed as reduction in bacterial count after 6 days by luminometry; assay type: functional; conditions: H37Rv ATCC 27294, 144 h
Method in brief: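 MIC by serial dilution in the 6-day luminescent H37Rv assay (7H9-10% FCS, 50,000 RLU/ml inoculum, triplicate wells, n-decanal read-out). MIC is the concentration giving at least one log10 reduction in signal versus the untreated control.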

[9] = test system: Mycobacterium tuberculosis; assay: Antimicrobial activity against Mycobacterium tuberculosis H37Rv ATCC 27294 expressing luciferase reporter gene assessed as growth inhibition at 1 uM after 6 days by luminometry relative to control; assay type: functional; conditions: H37Rv ATCC 27294, 144 h, read-out: GI; method in brief: as §2
[10] = Therapeutic index, ratio of IC50 for human HepG2/C3A cells to GI50 for Mycobacterium tuberculosis H37Rv ATCC 27294; assay type: cell-based; conditions: read-out: TI
Method in brief: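 TI is NI50/GI50. NI50 came from a neutral red uptake assay in C3A hepatocytes (40,000 cells/well, 24 h exposure at 37 °C, 3 h dye, OD 530 nm with 620 nm reference): the concentration reducing dye uptake by 50%. GI50 came from the 6-day luminescent H37Rv assay.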

[11] = Antimicrobial activity against Mycobacterium avium subsp. avium ATCC 19698 expressing luciferase reporter gene assessed as growth inhibition after 6 days by luminometry; assay type: functional; conditions: ATCC 19698, 144 h
[12] = test system: Mycobacterium tuberculosis; assay: Antimicrobial activity against Mycobacterium tuberculosis H37Rv ATCC 27294 expressing luciferase reporter gene infected in mouse J774 macrophages assessed as intracellular growth inhibition at 1 uM after 4 days by luminometry relative to untreated control; assay type: functional; conditions: H37Rv ATCC 27294, J774, 96 h, read-out: GI; method in brief: as §1
[13] = test system: Mycobacterium intracellulare; assay: Antimicrobial activity against Mycobacterium intracellulare; assay type: functional

| Compound | IC50 [1] [µM] | inhibition of growth at 2 µM [2] [%] | GI50 [3] [µM] | inhibition of growth at 10 µM [4] [%] | inhibition of growth at 0.1 µM [5] [%] | GI50 (Mycobacterium ulcerans) [µM] | inhibition of growth at 0.5 µM [6] [%] | GI50 [7] [µM] | MIC90 [8] [µM] | inhibition of growth at 1 µM [9] [%] | selectivity ratio [10] | GI50 [11] [µM] | inhibition of growth at 1 µM [12] [%] | MIC [13] [µg/mL] |
| --- | --- | --- | --- | --- | --- | --- | --- | --- | --- | --- | --- | --- | --- | --- |
| O=C1c2ccccc2-c2nccc3nc(-c4ccccc4)cc1c23 | 21.5 | 48.2 | 0.55 | 100 | 67 | 10.6 | 14.6 | 3.21 | 1.2 (≈ 0.37 µg/mL) | 95 | 39.1 | 4.22 | 32.6 |  |
| Cc1nc(C(C)C)cc2c1C(=O)c1ccccc1C2=O |  |  |  | 54 | < 10 |  |  |  |  | 24 |  |  |  |  |
| Cc1nc(-c2ccc(Cl)cc2)cc2c1C(=O)c1ccccc1C2=O |  |  |  | 100 | 42 |  |  |  |  | 68 |  |  |  |  |
| O=C1c2ccccc2-c2nccc3nc(-c4ccc(F)cc4)cc1c23 | > 50 | 65.5 | 0.69 | 100 | 53 | 9.23 | 15.3 | 3.56 | 1.5 (≈ 0.489 µg/mL) | 100 | > 72.4 | 3.98 | 30.2 |  |
| O=C1c2ccccc2C(=O)c2c(O)cc(-c3ccccc3)cc21 | 10.8 | 68.3 | 0.86 | 100 | 15 | 12.6 | 36.6 | 4.71 | 2.12 (≈ 0.637 µg/mL) | 88 | 12.6 | 5.02 | 49 |  |
| Cc1nc(C(C)(C)C)cc2c1C(=O)c1ccccc1C2=O |  |  |  | 51 | < 10 |  |  |  |  | 18 |  |  |  |  |
| COc1ccc(OC)c(-c2cc3c(c(C)n2)C(=O)c2ccccc2C3=O)c1 |  |  |  | 86 | < 10 |  |  |  |  | 35 |  |  |  |  |
| O=C1c2ccccc2-c2nccc3cncc1c23 |  |  |  | 62 | 11 |  |  |  |  | 25 |  |  |  |  |
| CN(C)/C=C/c1nc(-c2ccc(Cl)cc2)cc2c1C(=O)c1ccccc1C2=O | 18.8 | 54.4 | 0.55 | 100 | 34 | 7.69 | 19.8 | 3.95 | 1.1 (≈ 0.428 µg/mL) | 91 | 34.2 | 3.88 | 35.6 |  |
| COc1ccc(-c2cc3c(c(C)n2)C(=O)c2ccccc2C3=O)cc1 |  |  |  | 100 | 32 |  |  |  |  | 70 |  |  |  |  |
| COc1ccc(OC)c(-c2cc3c(c(/C=C/N(C)C)n2)C(=O)c2ccccc2C3=O)c1 |  |  |  | 87 | 35 |  |  |  |  | 47 |  |  |  |  |
| O=C1c2ccccc2-c2nccc3ccnc1c23 [SAMPANGINE] |  |  |  |  |  |  |  |  |  |  |  |  |  | 0.78 (≈ 3.36 µM) |
| O=C1c2ccccc2-c2nccc3nc(-c4ccc(Cl)cc4)cc1c23 | > 50 | 44.2 | 0.72 | 99 | 77 |  | 2.27 |  | 1.85 (≈ 0.634 µg/mL) | 99 | > 69.4 |  | 20.3 |  |
| Cc1ccc(-c2cc(O)c3c(c2)C(=O)c2ccccc2C3=O)cc1 |  |  |  | 98 | 21 |  |  |  |  | 35 |  |  |  |  |
| COc1ccc(OC)c(-c2cc3c4c(nccc4n2)-c2ccccc2C3=O)c1 |  |  |  | 87 | 39 |  |  |  |  | 75 |  |  |  |  |
| Cc1ccc(-c2cc3c(c(/C=C/N(C)C)n2)C(=O)c2ccccc2C3=O)cc1 | 27.9 | 48.7 | 0.69 | 100 | 39 | 8.59 | 15.9 | 4.83 | 1.5 (≈ 0.553 µg/mL) | 100 | 40.4 | 3.69 | 36.2 |  |
| Cc1cncc2c1C(=O)c1ccccc1C2=O |  |  |  | 48 | < 10 |  |  |  |  | 11 |  |  |  |  |
| Cc1nc(-c2ccccc2)cc2c1C(=O)c1ccccc1C2=O |  |  |  | 98 | 21 |  |  |  |  | 66 |  |  |  |  |
| Cc1ccnc2c1C(=O)c1ccccc1C2=O [CLEISTOPHOLINE] |  |  |  |  |  |  |  |  |  |  |  |  |  | 12.5 (≈ 56 µM) |
| O=C1c2ccccc2-c2nccc3c2c1nc1ccccc13 [BENZOSAMPANGINE] |  |  |  |  |  |  |  |  |  |  |  |  |  | 0.39 (≈ 1.38 µM) |
| Cc1ccc(-c2cc3c(c(C)n2)C(=O)c2ccccc2C3=O)cc1 |  |  |  | 99 | 54 |  |  |  |  | 63 |  |  |  |  |
| Cc1ccc(-c2cc3c4c(nccc4n2)-c2ccccc2C3=O)cc1 | 7.14 | 47.2 | 0.43 | 100 | 73 |  | 7 |  | 1.31 (≈ 0.422 µg/mL) | 100 | 16.6 |  | 34.6 |  |
| CN(C)/C=C/c1nc(-c2ccc(F)cc2)cc2c1C(=O)c1ccccc1C2=O | 37.3 | 60.5 | 0.41 | 100 | 35 | 7.49 | 10.2 | 3.23 | 0.88 (≈ 0.328 µg/mL) | 92 | 91 | 3.65 | 27.3 |  |
| CN(C)/C=C/c1nc(-c2ccccc2)cc2c1C(=O)c1ccccc1C2=O | 24.4 | 49.5 | 0.52 | 100 | 45 | 8.65 | 13.4 | 3.68 | 1.4 (≈ 0.496 µg/mL) | 100 | 46.9 | 4.89 | 34.6 |  |
| CN(C)/C=C/c1cncc2c1C(=O)c1ccccc1C2=O |  |  |  | 53 | < 10 |  |  |  |  | 17 |  |  |  |  |
| NNC(=O)c1ccncc1 [ISONIAZID] |  | 97.3 | 0.01 | 100 | 99 |  | 76.4 |  | 0.09 (≈ 0.0123 µg/mL) | 100 |  |  | 92.8 |  |
| CN(C)/C=C/c1nc(C(C)(C)C)cc2c1C(=O)c1ccccc1C2=O |  |  |  | 73 | 21 |  |  |  |  | 53 |  |  |  |  |
| Cc1nc(-c2ccc(F)cc2)cc2c1C(=O)c1ccccc1C2=O |  |  |  | 100 | 41 |  |  |  |  | 68 |  |  |  |  |
| Cc1nccc2c1C(=O)c1ccccc1C2=O |  |  |  | 58 | 10 |  |  |  |  | 22 |  |  |  |  |
| CC(C)(C)c1ccc(-c2cc3c4c(nccc4n2)-c2ccccc2C3=O)cc1 |  |  |  | 73 | 32 |  |  |  |  | 41 |  |  |  |  |
